Experiments:
[1] = Cytotoxicity against human MT4 cells assessed as cell viability by MTT assay; assay type: cell-based
[2] = Ratio of TMC120 CC50 to compound CC50 for human MT4 cells; assay type: ADME, cell-based
[3] = tested on: Human immunodeficiency virus type 1 reverse transcriptase (Human immunodeficiency virus 1), Q72547 [L100I]
[4] = tested on: Human immunodeficiency virus type 1 reverse transcriptase (Human immunodeficiency virus 1), Q72547 [Y181I]
[5] = tested on: Human immunodeficiency virus 1; experiment: Resistance ratio of EC50 for HIV 1 harboring reverse transcriptase K103N mutant infected in human MT4 cells to EC50 for wild type HIV 1 NL4-3 infected in human MT4 cells; assay type: functional
Procedure, shortened: (§1)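 Fold change is the EC50 against the mutant strain (K103N, Y181C, Y188L or IRLL98) divided by the EC50 against wild-type NL4-3. Both EC50s come from MT-4 cells infected in the presence of a range of drug concentrations, with MTT viability read at day 5. Values are means of at least two experiments.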

[6] = tested on: Human immunodeficiency virus 1; experiment: Resistance ratio of EC50 for HIV 1 harboring reverse transcriptase Y181C mutant infected in human MT4 cells to EC50 for wild type HIV 1 NL4-3 infected in human MT4 cells; assay type: functional; procedure, shortened: as §1
[7] = tested on: Human immunodeficiency virus 1; experiment: Antiviral activity against HIV 1 harboring reverse transcriptase Y188L mutant infected in human MT4 cells assessed as inhibition of virus-induced cytopathic effect after 5 days by MTT assay; assay type: functional, organism-based; conditions: Human immunodeficiency virus 1, MT4, 120 h
[8] = tested on: Human immunodeficiency virus 1; experiment: Antiviral activity against HIV 1 harboring reverse transcriptase Y181C mutant infected in human MT4 cells assessed as inhibition of virus-induced cytopathic effect after 5 days by MTT assay; assay type: functional, organism-based; conditions: Human immunodeficiency virus 1, MT4, 120 h
Procedure, shortened: (§2)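 MT-4 cells (NIH AIDS Reagent Program) infected with the mutant HIV-1 strain in the presence of a range of drug concentrations. Mutant strains were from the MRC Centralised Facility for AIDS Reagents; IRLL98 carries K101Q, Y181C and G190A. Viable cells were counted by MTT colorimetry at day 5 post-infection. […] Values are means of at least two experiments.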

[9] = tested on: Human immunodeficiency virus 1; experiment: Antiviral activity against wild type HIV 1 NL4-3 infected in human MT4 cells assessed as inhibition of virus-induced cytopathic effect after 5 days by MTT assay; assay type: functional, organism-based; conditions: Human immunodeficiency virus 1, NL4-3, MT4, 120 h
MT4 = experiment: Ratio of MC1220 CC50 to compound CC50 for human MT4 cells; assay type: ADME, cell-based
[10] = tested on: Human immunodeficiency virus 1; experiment: Ratio of ID50 for HIV 1 reverse transcriptase L100I mutant to ID50 for wild type HIV 1 NL4-3 reverse transcriptase
Procedure, shortened: (§3)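 Recombinant HIV-1 RT (wild type or K103N, L100I, Y181I or Y188L), purified to >95%, at 2-4 nM. RNA-dependent DNA polymerase assay with 0.5 μg poly(rA)/oligo(dT) 10:1 (0.3 μM 3'-OH ends) and 10 μM [3H]dTTP in 8% final DMSO. Initial velocities were taken from aliquots sampled every 2 min. […] The ratio is mutant ID50 over wild-type ID50. Means of at least three experiments.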

[11] = tested on: Human immunodeficiency virus 1; experiment: Ratio of efavirenz EC50 to compound EC50 for wild type HIV 1 NL4-3 infected in human MT4 cells; assay type: functional
[12] = biological target: Human immunodeficiency virus type 1 reverse transcriptase (Human immunodeficiency virus 1) (UniProt Q72547)
[13] = tested on: Human immunodeficiency virus 1; experiment: Ratio of ID50 for HIV 1 reverse transcriptase Y188L mutant to ID50 for wild type HIV 1 NL4-3 reverse transcriptase; procedure, shortened: as §3
[14] = tested on: Human immunodeficiency virus 1; experiment: Ratio of ID50 for HIV 1 reverse transcriptase Y181I mutant to ID50 for wild type HIV 1 NL4-3 reverse transcriptase; procedure, shortened: as §3
[15] = tested on: Human immunodeficiency virus 1; experiment: Antiviral activity against HIV 1 harboring reverse transcriptase K103N mutant infected in human MT4 cells assessed as inhibition of virus-induced cytopathic effect after 5 days by MTT assay; assay type: functional, organism-based; conditions: Human immunodeficiency virus 1, MT4, 120 h
[16] = tested on: Human immunodeficiency virus 1; experiment: Resistance ratio of EC50 for HIV 1 harboring reverse transcriptase Y188L mutant infected in human MT4 cells to EC50 for wild type HIV 1 NL4-3 infected in human MT4 cells; assay type: functional; procedure, shortened: as §1
[17] = tested on: Human immunodeficiency virus 1; experiment: Ratio of ID50 for HIV 1 reverse transcriptase K103N mutant to ID50 for wild type HIV 1 NL4-3 reverse transcriptase; procedure, shortened: as §3
[18] = Selectivity index, ratio of CC50 for human MT4 cells to EC50 for HIV 1 NL4-3; assay type: toxicity, cell-based; conditions: read-out: Ratio CC50/EC50
Procedure, shortened: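 CC50 from mock-infected MT-4 cells and EC50 against HIV-1 NL4-3 in infected MT-4 cells, both by day-5 MTT viability read-out; index computed as CC50/EC50(NL4-3); means of at least two experiments.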

[19] = tested on: Human immunodeficiency virus type 1 reverse transcriptase (Human immunodeficiency virus 1), Q72547 [K103N]
[20] = tested on: Human immunodeficiency virus 1; experiment: Antiviral activity against multidrug-resistant HIV 1 IRLL98 harboring reverse transcriptase K101Q/Y181C/G190a mutant infected in human MT4 cells assessed as virus-induced cytopathic effect after 5 days by MTT assay; assay type: functional, organism-based; conditions: Human immunodeficiency virus 1, IRLL98, MT4, 120 h; procedure, shortened: as §2
[21] = tested on: Human immunodeficiency virus 1; experiment: Resistance ratio of EC50 for multidrug-resistant HIV 1 IRLL98 harboring reverse transcriptase K101Q/Y181C/G190a mutant to EC50 for wild type HIV 1 NL4-3 infected in human MT4 cells; assay type: functional; procedure, shortened: as §1
[22] = tested on: Human immunodeficiency virus type 1 reverse transcriptase (Human immunodeficiency virus 1), Q72547 [K103N]; experiment: Ratio of MC1220 ID50 to compound ID50 for HIV 1 reverse transcriptase K103N mutant

## Cc1c(N)nc(Nc2ccc(C#N)cc2)nc1Cc1c(F)cccc1F
[1]
  CC50: 45900 nM
[2]
  selectivity ratio: > 10
[3]
  ID50: 603 nM
[4]
  ID50: 22100 nM
[5]
  Ratio EC50: 41
[6]
  Ratio EC50: 352
[7]
  EC50: 151 nM
[8]
  EC50: 70.3 nM
[9]
  EC50: 0.2 nM
MT4
  Ratio: 2.5
[10]
  Ratio: 55
[11]
  Ratio EC50: >10
[12]
  ID50: 11 nM
[13]
  Ratio: 315
[14]
  Ratio: 2010
[15]
  EC50: 8.2 nM
[16]
  Ratio EC50: 756
[17]
  Ratio: 8
[18]
  selectivity ratio: 230000
[19]
  ID50: 90 nM

## Cc1c(N)nc(Nc2ccc(C#N)cc2)nc1C(C)c1c(F)cccc1F (stereo not drawn)
[20]
  EC50: 0.82 nM
[1]
  CC50: 40500 nM
[2]
  selectivity ratio: > 10
[3]
  ID50: 282 nM
[4]
  ID50: 1680 nM
[21]
  Ratio EC50: 10
[7]
  EC50: 27.4 nM
[8]
  EC50: 39.9 nM
[9]
  EC50: 0.08 nM
MT4
  Ratio: 2.5
[10]
  Ratio: 20
[22]
  Ratio: 23
[11]
  Ratio EC50: >10
[12]
  ID50: 14 nM
[13]
  Ratio: 10
[14]
  Ratio: 120
[15]
  EC50: 34.7 nM
[17]
  Ratio: 1.6
[19]
  ID50: 22 nM

## Cc1c(Cl)nc(Nc2ccc(C#N)cc2)nc1C(C)c1c(F)cccc1F (stereo not drawn)
[20]
  EC50: 7.8 nM
[1]
  CC50: > 13000 nM
[3]
  ID50: 150 nM
[4]
  ID50: 3400 nM
[5]
  Ratio EC50: 1
[21]
  Ratio EC50: 3
[6]
  Ratio EC50: 22
[7]
  EC50: 60 nM
[8]
  EC50: 44 nM
[9]
  EC50: 2.3 nM
[10]
  Ratio: 17
[12]
  ID50: 8.8 nM
[13]
  Ratio: 2.6
[14]
  Ratio: 386
[15]
  EC50: 2.3 nM
[16]
  Ratio EC50: 30
[17]
  Ratio: 8.1
[18]
  selectivity ratio: > 5650
[19]
  ID50: 71 nM

Source: ChEMBL document CHEMBL1955737, “Diarylpyrimidine-dihydrobenzyloxopyrimidine hybrids: new, wide-spectrum anti-HIV-1 agents active at (sub)-nanomolar level” (J Med Chem, 2011)
